Measurements as given in PMC5221453 (British Journal of Pharmacology, 2016).
Like-named read-outs stand apart in the source and are kept apart here. Values belong to the compound of their own block, whether it stands above or below them.

Legend:
human S1P1 receptor = human S1P1 receptor (Homo sapiens, UniProt P21453); assay: Ca2+ mobilization assay, human S1P1 receptor-expressing cells; assay type: cell-based
healthy subjects [1] = assay: Phase I multiple ascending dose trial: heart rate and ECG; assay type: in vivo, human
In short: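 Healthy men received oral test compound at 0.125–0.75 mg or placebo for 21 days, fed. Heart rate came from 24 h 12-lead Holter ECG against a day −1 baseline, with telemetry on day 1. Mean hourly rate was fitted by a linear mixed model with a pre-dose covariate. The 1–12 h nadir was compared by ANCOVA (day −1 covariate), giving LS mean differences versus placebo with 95% CI.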

healthy subjects [2] = assay: Phase I multiple ascending dose trial: adverse events; assay type: in vivo, human
In short: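 Randomized, double-blind, placebo-controlled, parallel multiple-ascending-dose study in healthy men aged 18–45. Oral test compound was given at 0.125, 0.25, 0.5 or 0.75 mg (10 subjects per dose) or placebo (n = 10) over 21 days in the fed state. Follow-up visits were on days 28, 35, 42, 56 and 70. Adverse events were recorded throughout the study.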

healthy subjects [3] = assay: Phase I multiple ascending dose trial: peripheral lymphocyte counts; assay type: in vivo, human; settings: 0.75 mg, day 21
In short: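 Healthy men received oral test compound (0.125–0.75 mg) or placebo for 21 days in the fed state. Absolute lymphocyte counts were taken at screening and on days −2, 1–12, 14, 16, 18, 20–25, 28, 35, 42, 56 and 70.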

[4] = Phase I multiple ascending dose trial: pharmacokinetic assessment; assay type: in vivo, human
In short: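 Healthy men received oral test compound (0.125–0.75 mg, 10 per dose) for 21 days, fed. Blood was sampled on days 1–12, 14, 16, 18, 20–25, 28, 35, 42, 56 and 70. Parent and phosphate metabolite were measured in plasma and urine by validated LC/MS/MS, with LLOQ 0.05 ng·mL−1.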

cynomolgus monkeys = assay type: in vivo, cynomolgus monkeys (Macaca fascicularis); settings: conscious monkeys, oral, doses up to 30 mg·kg^−1
[5] = system: cardiac Na+ and Ca2+ channels in HCMs; assay: Cardiac Na+ and Ca2+ channels in HCMs; assay type: cell-based, human; settings: data not shown
humans [6] = settings: cited from earlier work; for decrease in the lymphocyte count: psoriasis patients, ref Vaclavkova et al., 2014
humans [7] = settings: clinical dose 0.5 mg, ref Schmouder et al., 2012; cited from earlier work
human S1P4 receptor = biological target: T1, human S1P4 receptor (Homo sapiens, UniProt O95977); assay: Ca2+ mobilization assay, human S1P4 receptor-expressing cells; assay type: cell-based
T1 sequence (O95977 1-384): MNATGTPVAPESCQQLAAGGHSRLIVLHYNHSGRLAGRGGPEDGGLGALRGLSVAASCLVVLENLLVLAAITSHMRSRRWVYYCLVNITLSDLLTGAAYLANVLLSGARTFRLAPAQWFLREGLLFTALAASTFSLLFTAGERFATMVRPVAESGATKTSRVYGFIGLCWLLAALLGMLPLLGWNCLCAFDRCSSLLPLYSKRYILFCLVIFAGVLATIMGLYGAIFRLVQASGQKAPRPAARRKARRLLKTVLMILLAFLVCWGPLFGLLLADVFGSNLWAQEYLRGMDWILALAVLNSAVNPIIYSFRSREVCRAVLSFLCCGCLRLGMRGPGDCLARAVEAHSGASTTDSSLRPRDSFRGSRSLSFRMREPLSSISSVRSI

[8] = Tissue distribution in rats; assay type: in vivo, SD rats; settings: rat, single oral 1 mg·kg^−1 of amiselimod or fingolimod
In short: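 SD rats fasted 15 h received a single oral 1 mg·kg−1 test compound without anaesthesia. Rats killed at 24 or 48 h were fed at 8 h. Plasma and heart homogenates underwent solid-phase extraction. Parent and phosphate metabolite were measured by LC–MS/MS. Parameters were derived by non-compartmental analysis. Dosing/sampling and analysis were done by separate researchers unaware of treatment.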

human S1P3 receptor = human S1P3 receptor (Homo sapiens, UniProt Q99500); assay: Ca2+ mobilization assay, human S1P3 receptor-expressing cells; assay type: cell-based
[9] = system: GIRK channels in human atrial myocytes; assay: Human GIRK channel assay in human atrial myocytes; assay type: cell-based; settings: 20 μmol·L^−1 carbachol
In short: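 Atrial myocytes were isolated from a human atrial specimen taken during cardiac surgery. GIRK current was recorded by whole-cell patch clamp at 37 ± 1°C and elicited by rapid superfusion with 20 μmol·L−1 carbachol. Current was read on a pulse to −100 mV from a −90 mV holding potential. Values were normalized to the carbachol-evoked increase. Four myocytes per condition were analysed by a blinded researcher.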

[10] = humans, ref Gergely et al., 2012, Brooks et al., 2013, Brossard et al.; cited from earlier work
[11] = healthy subjects receiving amiselimod, all doses

human S1P1 receptor, sequence (P21453 whole entry): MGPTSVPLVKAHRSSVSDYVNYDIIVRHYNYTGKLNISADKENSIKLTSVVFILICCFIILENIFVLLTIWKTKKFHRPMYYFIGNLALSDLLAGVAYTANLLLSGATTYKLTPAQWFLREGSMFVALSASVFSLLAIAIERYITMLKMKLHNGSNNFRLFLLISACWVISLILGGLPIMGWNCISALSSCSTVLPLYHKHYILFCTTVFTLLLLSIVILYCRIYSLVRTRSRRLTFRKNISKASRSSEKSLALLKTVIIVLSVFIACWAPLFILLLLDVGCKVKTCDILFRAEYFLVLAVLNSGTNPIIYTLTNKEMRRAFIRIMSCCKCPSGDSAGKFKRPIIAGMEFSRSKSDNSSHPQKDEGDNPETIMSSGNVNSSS
human S1P3 receptor, sequence (Q99500 whole entry): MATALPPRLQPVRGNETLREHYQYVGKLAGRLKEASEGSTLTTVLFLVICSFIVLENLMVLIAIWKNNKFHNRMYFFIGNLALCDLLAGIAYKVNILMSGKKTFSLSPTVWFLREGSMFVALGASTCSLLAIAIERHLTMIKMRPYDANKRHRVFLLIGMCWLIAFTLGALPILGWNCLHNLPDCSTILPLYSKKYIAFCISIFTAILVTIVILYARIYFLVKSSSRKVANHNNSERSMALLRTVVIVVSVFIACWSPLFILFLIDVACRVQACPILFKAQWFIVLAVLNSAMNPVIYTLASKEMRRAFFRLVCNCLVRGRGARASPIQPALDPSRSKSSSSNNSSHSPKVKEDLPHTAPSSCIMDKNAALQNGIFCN

EC50 (human S1P1 receptor): > 1000 nM | agonist activity at S1P1 receptors (human S1P1 receptor; up to 1000 nmol·L^−1): no agonist activity | accumulation ratios (range) ([4]; healthy subjects, after 21 day dosing): 16–29 | administered dose excreted in the urine ([4]; healthy subjects, day 21): Less than 0.2% | mean t1/2 ([4]; healthy subjects, plasma, across 0.125–0.75 mg doses): 380 to 420 h | period of accumulation to steady state ([4]; humans, inferred from long t1/2): approximately 10 weeks
SMILES: CCCCCCCOc1ccc(CCC(N)(CO)CO)cc1C(F)(F)F.Cl [Amiselimod, 2‐amino‐2‐{2‐[4‐(heptyloxy)‐3‐(trifluoromethyl)phenyl]ethyl}propan‐1,3‐diol hydrochloride]
nadir (1–12 h) mean hourly heart rate, LS mean (healthy subjects [1]; 0.5 mg, day 1): 62.213 bpm | nadir (1–12 h) mean hourly heart rate, LS mean (healthy subjects [1]; 0.75 mg, day 1): 61.952 bpm | ECG Holter transient AV conduction abnormalities, subjects (healthy subjects [1]; 0.125–0.75 mg): five subjects | PR interval, QRS width, QT interval, QTcB interval, QTcF interval and RR interval (healthy subjects [1]; 0.125–0.75 mg): not affected | decrease in heart rate versus placebo (healthy subjects [1]; up to the 0.75 mg dose, day 1): no significant decrease | mild AEs, subjects (healthy subjects [2]; 0.125 mg): 8 subjects | moderate AEs, subjects (healthy subjects [2]; 0.125 mg): 1 subjects | mild AEs, subjects (healthy subjects [2]; 0.25 mg): 4 subjects | mild AEs, subjects (healthy subjects [2]; 0.5 mg): 9 subjects | moderate AEs, subjects (healthy subjects [2]; 0.5 mg): 1 subjects | mild AEs, subjects (healthy subjects [2]; 0.75 mg): 7 subjects | moderate AEs, subjects (healthy subjects [2]; 0.75 mg): 1 subjects | number of subjects reporting AEs (healthy subjects [2]; [11]): 28 subjects | total number of AEs reported (healthy subjects [2]; [11]): 74 AEs | severe AEs or serious AEs (healthy subjects [2]; healthy subjects, during the study): no severe AEs or serious AEs | decrease in trough lymphocyte counts (healthy subjects [3]): 60% | effect on blood pressure (cynomolgus monkeys): did not affect | effects on heart rate or ECG parameters (PR interval, QRS duration, QT interval, QTc) (cynomolgus monkeys): no effects

SMILES: CCCCCCCCc1ccc(CCC(N)(CO)CO)cc1 [Fingolimod, fingolimod]
effect on cardiac Na+ and Ca2+ channels [5]: did not affect | lymphocyte counts decreased below the baseline (humans [6]; 0.5 mg, RRMS patients, ref Kappos et al., 2010): 73% | decrease in heart rate (humans [7]): 6.2 bpm

EC50 (human S1P4 receptor; read-out: EC50 values (95% CI), S1P4, agonist activity, intracellular Ca2+ mobilization, geometric mean): 66.3 nM | heart AUC0–last [8]: 17 182 ng·h·g^−1 | heart Cmax [8]: 479 ng/g | plasma AUC0–last [8]: 556 ng·h/mL
SMILES: CCCCCCCCc1ccc(CC[C@](N)(CO)COP(=O)(O)O)cc1 [Fingolimod‐P, Fingolimod phosphate]
effect on cardiac Na+ and Ca2+ channels [5]: did not affect

EC50 (human S1P4 receptor): 82.7 nM | EC50 (human S1P3 receptor): 0.16 nM | EC50 (human S1P1 receptor): 0.18 nM
SMILES: CCCCCCCCCCCCC/C=C/[C@@H](O)[C@@H](N)COP(=O)(O)O [S1P, sphingosine 1‐phosphate]
GIRK current reached, of the maximal current increase evoked by carbachol [9]: more than 90%

SMILES: CC(C)Oc1ccc(-c2nc(-c3cccc4c3CC[C@@H]4NCCO)no2)cc1C#N [ozanimod]
lymphocyte count decrease from baseline (humans [6]; 1 mg, healthy volunteers, ref Olson et al., 2013, Sandborn et al., 2015): 65% | t1/2 [10]: 17.1 h

SMILES: CCC/N=C1\S/C(=C\c2ccc(OC[C@H](O)CO)c(Cl)c2)C(=O)N1c1ccccc1C [ponesimod]
decrease in the lymphocyte count (humans [6]; 20 mg, Phase II): 56% | decrease in the lymphocyte count (humans [6]; 40 mg, Phase II): 65% | t1/2 [10]: 21.7 to 33.4 h

SMILES: CCc1cc(/C(C)=N/OCc2ccc(C3CCCCC3)c(C(F)(F)F)c2)ccc1CN1CC(C(=O)O)C1 [siponimod]
lymphocyte count decrease (humans [6]; 2 mg, RRMS patients, Phase II, ref Selmaj et al., 2013): 70% | t1/2 [10]: 21.9 to 36.3 h
